Measurements from ChEMBL document CHEMBL1137183, “4-Aryl-3-(mercapto)quinolin-2-ones: novel maxi-K channel opening relaxants of corporal smooth muscle” (Bioorg Med Chem Lett, 2004).
In brackets after ≈: the same amount, converted by molar mass.

What was measured:
Oryctolagus cuniculus = species on record: Oryctolagus cuniculus; experiment: Percentage inhibition by the compound in isolated rabbit corpus cavernosum at 10 uM; type: functional
Procedure, shortened: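 New Zealand white rabbits (3.4–3.7 kg) euthanized by pentobarbital overdose. Corpus cavernosum strips, 3–5 mm, cut after removal of the tunica and held in modified Krebs-Henseleit bicarbonate buffer at 37 °C. Isometric force recorded. Strips pre-contracted with phenylephrine 3 μM to a steady force, then compound added. Result is % inhibition of force relative to vehicle control; n given per value.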

[1] = Effect on maxi-K mediated outward current in xenopus laevis oocytes at 20 uM; type: functional, Xenopus sp., Oocyte
Procedure, shortened: (§1)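 Two-electrode voltage clamp of whole-cell outward K+ current in Xenopus laevis oocytes expressing cloned hSlo maxi-K channels. Single drug concentration per line. Current is the iberiotoxin-sensitive fraction, tested in at least five oocytes. Value is the average current as a percentage of drug-free control (100%).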

[2] = Solubility was determined; type: physicochemical
Procedure, shortened: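 Aqueous solubility measured in HPLC-grade water by a UV absorptivity method, reported in mg/mL.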

[3] = Effect on maxi-K mediated outward current in xenopus laevis oocytes at 5 uM; type: functional, Xenopus sp., Oocyte; procedure, shortened: as §1
Oocyte = experiment: Effect on maxi-K mediated outward current in xenopus laevis oocytes at 20 uM; In soluble; type: functional, cell-based; details: Xenopus sp.; procedure, shortened: as §1

## OCCCSc1c(O)nc2ccc(C(F)(F)F)cc2c1-c1cc(Cl)ccc1O
Oryctolagus cuniculus
  Inhibition: 23%
[1]
  hSlo current: 242%
[2]
  solubility: 3 µg/mL (≈ 6.98 µM)

## OCCSc1c(O)nc2ccc(C(F)(F)F)cc2c1-c1cc(Cl)ccc1O
Oryctolagus cuniculus
  Inhibition: 43%
[1]
  hSlo current: 348%
[2]
  solubility: 4 µg/mL (≈ 9.62 µM)

## O=c1[nH]c2cc(C(F)(F)F)ccc2n1-c1cc(Cl)ccc1O
Oryctolagus cuniculus
  Inhibition: 31%
[1]
  hSlo current: 132%

## CC(C)(C)Sc1c(O)nc2ccc(C(F)(F)F)cc2c1-c1cc(Cl)ccc1O
[3]
  hSlo current: 73%
Oocyte
  hSlo current: Insoluble
[2]
  solubility: < 1 µg/mL

## CSc1c(O)nc2ccc(C(F)(F)F)cc2c1-c1cc(Cl)ccc1O
Oryctolagus cuniculus
  Inhibition: 22%
[1]
  hSlo current: 231%
[2]
  solubility: < 1 µg/mL

## OCC(O)CSc1c(O)nc2ccc(C(F)(F)F)cc2c1-c1cc(Cl)ccc1O (centres undefined)
Oryctolagus cuniculus
  Inhibition: 31%
[1]
  hSlo current: 246%
[2]
  solubility: 190 µg/mL (≈ 426 µM)

## Oc1ccc(Cl)cc1-c1c(S)c(O)nc2ccc(C(F)(F)F)cc12
[1]
  hSlo current: 197%
[2]
  solubility: 3 µg/mL (≈ 8.07 µM)
